Insulin prom act – TRM-6 insulin promoter activation. actives 0.81% (n = 130,000). activation, % at 2 µM. TRM-6 cells, insulin promoter eGFP reporter, imaging; plate-scaled: unstimulated 0, stimulated control 100;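 active means activation at 2 µM above a set limit, confirmed on inspection of the cell images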;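 further: share of cells whose green reporter signal exceeds an intensity cutoff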
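Test system: human fetal islet-derived TRM-6 cells with tamoxifen-inducible insulin promoter–eGFP reporter; schedule: overnight tamoxifen, then two-day compound incubation at 37 °C; measured by: high-content imaging of fixed cells with Hoechst nuclear stain; evaluation: percent cells above green-intensity threshold, converted to percent activation versus plate controls; control set: stimulated and unstimulated wells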
A number is an active result; 0 = inactive; [ ] = another dose, or the depositor's remark. The full list was thinned out, with hits kept by preference.

SMILES | Insulin prom act
CC(NC(=O)C(=O)NCCC1=CCCCC1)c1ccccc1 (centres undefined) | 0
COc1ccc(-[n+]2c(C)cc(/C=C3\Sc4ccccc4N3C)cc2C)cc1 | 400
c1ccc(SSc2ccccc2)cc1 | 0
COC(=O)C1C(=O)NCC1c1ccccc1 (centres undefined) | 0
CCCCC(=O)Nc1ccc(NC(=O)C2CC2)nc1 | 0
COc1cc(/C=C(\C#N)c2nc3ccccc3s2)ccc1OCC(=O)Nc1ccccc1 | 0
CCC(=O)Nc1ccc2c(c1)ncn2-c1ccc(C)cc1 | 0
N#Cc1c(N)nc2c(c1-c1ccncc1)CCCCCC2 | 450.0
O=C(Nc1cnccn1)Nc1cccc(Cl)c1Cl | 0
O=C(Nc1ccnc(-c2ccncc2)n1)c1ccc(F)cc1 | 340
CCN(CC)CCCN1C(=O)C(=O)/C(=C(/O)c2ccc3c(c2)OCCO3)C1c1ccco1 (centres undefined) | 0
Cc1c(NS(=O)(=O)c2ccc(Br)s2)c(=O)n(-c2ccccc2)n1C | 0
Cc1ccccc1Oc1cc(-n2ncc(Cl)c(Cl)c2=O)ncn1 | 270
COc1ccc(NC(=O)/C=C/c2ccc(F)cc2)cn1 | 0
Cc1ccc(C(=O)NCc2ccco2)cc1S(=O)(=O)N1CCOCC1 | 0
Cc1ccc(-c2cc(-c3nnc(SCC(=O)NC(C)C(C)C)n3N)c3ccccc3n2)cc1 (centres undefined) | 0
O=[N+]([O-])c1ccc(OCc2cnc(Cl)s2)cc1 | 239.5
O=C(COC(=O)c1ccc(CO)cc1)NCc1cccs1 | 0
CCOC(=O)c1c(C)oc2ccc(OC(=O)c3cccs3)cc12 | 0
Cc1cc(C(=O)CSc2nnc(-c3ccc(F)cc3)o2)c(C)n1CC1COc2ccccc2O1 (centres undefined) | 0
Cc1ccc(S(=O)(=O)N(CC(=O)NN=C2CCN(C)CC2)c2ccc(C(C)C)cc2)cc1 | 0
Cc1ccc2nc(-c3ccccc3)nc(SC(C)C(=O)NCc3cccs3)c2c1 (centres undefined) | 0
CCCc1cc(=O)oc2cc(OCC(=O)Nc3cc(C)on3)ccc12 | 0
Cn1c(SCC(=O)NCc2ccco2)nnc1-c1ccccc1 | 437.1
CC1Cc2cc(/C(O)=C3/C(=O)C(=O)N(CCN4CCOCC4)C3c3cccc(O)c3)ccc2O1 (centres undefined) | 466.7
SMILES | Insulin prom act
CCC(c1nnnn1CCC(C)C)N1CCC(C(N)=O)CC1 (centres undefined) | 0
Oc1cccc(C(O)CNCc2ccc(OCc3ccc(Cl)cc3Cl)cc2)c1 (centres undefined) | 0
O=S(=O)(c1ccc2nc(SCc3cccc(Cl)c3)[nH]c2c1)N1CCOCC1 | 0
CCn1c(SCC(=O)Nc2cccc(NC(=O)c3cccs3)c2)nnc1-c1ccncc1 | 0
O=C1NCC(COc2ccc(Cl)cc2)O1 (centres undefined) | 0
CCN(CC)CCCN1C(=O)C(=O)/C(=C(/O)c2ccc(C)cc2)C1c1ccccn1 (centres undefined) | 0
Cc1c(NC(=O)CN2C(=O)NC3(CCCCC3)C2=O)c(=O)n(-c2ccccc2)n1C | 0
C/C(=N\n1cnnc1)c1ccc(C#N)cc1 | 0
O=[N+]([O-])c1ccc(N/N=C/c2ccc[nH]2)cc1 | 245
COc1ccc(CCNC(=O)CCc2ccc(S(=O)(=O)NC(C)C)cc2)cc1 | 0
O=C(Nc1ccc2c(c1)C(=O)NC2=O)c1ccc(S(=O)(=O)N2CCCC2)cc1 | 0
c1cn(CC2(Cn3ccnc3)COC2)cn1 | 0
CCn1c(COc2ccc(C)cc2)nnc1SCC(=O)NNC(=O)c1ccc(OC)cc1 | 0
OCCN(Cc1ccccc1)CC1CCCCC1 | 0
CCOC(=O)N1CCN(C(=O)COc2ccc(S(=O)(=O)NC3CCCCC3)cc2C)CC1 | 0
CCCn1c(CN(C)Cc2ccccc2)nc2c1c(=O)n(C)c(=O)n2C | 0
CCn1c2ccccc2c2cc(NC(=O)COc3ccccc3)ccc21 | 0
Cc1ccc(CNC(=O)N[C@@H](Cc2ccccc2)C(=O)O)cc1 | 0
Cc1nn2c3c(cnc2c1-c1ccccc1)C(=O)CC(c1ccco1)C3 (centres undefined) | 136.4
CCN1CCN(CCCNC(=O)c2ccc(/C=C3/Sc4ccccc4N(Cc4ccccc4F)C3=O)cc2)CC1 | 0
O=C(C1CCCO1)N1CCN(C(=S)Nc2ccccc2Cl)CC1 (centres undefined) | 0
CC(C)CNC(=O)CN(C)S(=O)(=O)c1ccc(F)cc1 | 0
NC(=O)c1ccsc1NC(=O)Cc1ccc([N+](=O)[O-])cc1 | 0
CC(C)Cc1nc(N2CCN(C(=O)c3ccco3)CC2)c(C#N)c2c1CCC2 | 0
O=C(NCc1ccc(Cl)cc1)c1ccc(Br)o1 | 0
Brc1ccc(-c2csc(-c3ccncc3)n2)cc1 | 0

Compound activity: PubChem BioAssay, Columbia University Molecular Screening Center
